Test results taken from ChEMBL document CHEMBL4270487, “The Berkeleylactones, Antibiotic Macrolides from Fungal Coculture” (J Nat Prod, 2017).
≈ marks a conversion by molar mass, not a printed value. Calls of active or inactive are those of the source. The calls are words filed in the database; no cut-off is given here.

Columns and labels:
Ribosome [1] = test: Induction of ribosome stalling assessed as induction of stalling of ribosome at ermBL ORF at 50 uM by extension inhibition assay
In short: (§1)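 Primer extension inhibition was run on an ermBL gene template following the published procedure. Erythromycin, josamycin and tylosin were included in the reaction as references at 50 μM. The test agent was present at 50 or 250 μM.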

Staphylococcus aureus [2] = test: Antibiotic activity against Staphylococcus aureus 13709 by broth microdilution assay or Alamar blue dye based colorimetric assay; format: functional
In short: (§2)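 Broth microdilution following CLSI standards, read colorimetrically with Alamar Blue. Test compounds were made as 50 mM stocks in DMSO, then serially diluted 2-fold in the test wells from a top final concentration of 500 μM (500, 250, 125, 64, 32 μM and lower). The MIC was taken from this dilution series.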

Streptococcus pyogenes = test: Antibiotic activity against Streptococcus pyogenes by broth microdilution assay or Alamar blue dye based colorimetric assay; format: functional; in short: as §2
Nakaseomyces glabratus = test: Antibiotic activity against Candida glabrata by broth microdilution assay or Alamar blue dye based colorimetric assay; format: functional
Bacillus subtilis = test: Antibiotic activity against Bacillus subtilis by broth microdilution assay or Alamar blue dye based colorimetric assay; format: functional; in short: as §2
Candida albicans = test: Antibiotic activity against Candida albicans by broth microdilution assay or Alamar blue dye based colorimetric assay; format: functional
Bacillus anthracis = test: Antibiotic activity against Bacillus anthracis by broth microdilution assay or Alamar blue dye based colorimetric assay; format: functional
In short: (§3)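 Minimum inhibitory concentration (MIC) by broth microdilution following CLSI standards, with Alamar Blue as the colorimetric reporter. Test compounds were made up as 50 mM stocks in DMSO and serially diluted 2-fold in the test wells. The top final well concentration was 500 μM (500, 250, 125, 64, 32, 16, 8, 4, 2, 1 μM, etc.).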

Staphylococcus aureus [3] = test: Antibiotic activity against methicillin-resistant Staphylococcus aureus isolate CAIRD116 by broth microdilution assay or Alamar blue dye based colorimetric assay; format: functional; in short: as §3
Staphylococcus aureus [4] = test: Antibiotic activity against methicillin-resistant Staphylococcus aureus isolate CAIRD142 by broth microdilution assay or Alamar blue dye based colorimetric assay; format: functional; in short: as §3
Staphylococcus aureus [5] = test: Antibiotic activity against methicillin-resistant Staphylococcus aureus isolate CAIRD148 by broth microdilution assay or Alamar blue dye based colorimetric assay; format: functional; in short: as §3
Staphylococcus aureus [6] = test: Antibiotic activity against methicillin-resistant Staphylococcus aureus isolate NE277 by broth microdilution assay or Alamar blue dye based colorimetric assay; format: functional; in short: as §3
[7] = In-vitro inhibition of protein translation using pY71-sfGFP in PUREexpress in vitro protein synthesis system assessed as reduction in cell-free GFP protein translation at 50 uM measured every 20 mins for 2 hrs; format: functional
In short: (§4)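 Cell-free transcription-translation reactions were programmed with the pY71-sfGFP plasmid. The antibiotic solution was dried at the bottom of the tube before the reaction components were added. Erythromycin, josamycin and tylosin served as references at a final 50 μM. Reactions were incubated at 37 °C, with GFP fluorescence (excitation 488 nm, emission 520 nm) read every 20 min for 2 h.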

[8] = In-vitro inhibition of protein translation using pY71-sfGFP in PUREexpress in vitro protein synthesis system assessed as reduction in cell-free GFP protein translation at 250 uM measured every 20 mins for 2 hrs; format: functional; in short: as §4
Ribosome [9] = test: Induction of ribosome stalling (unknown origin) assessed as induction of stalling of ribosome at ermBL ORF at 250 uM by extension inhibition assay; in short: as §1
Stromelysin-1 = Stromelysin-1 (Homo sapiens, UniProt P08254); test: Inhibition of MMP3 (unknown origin)
Sequence of Stromelysin-1 (P08254 whole entry): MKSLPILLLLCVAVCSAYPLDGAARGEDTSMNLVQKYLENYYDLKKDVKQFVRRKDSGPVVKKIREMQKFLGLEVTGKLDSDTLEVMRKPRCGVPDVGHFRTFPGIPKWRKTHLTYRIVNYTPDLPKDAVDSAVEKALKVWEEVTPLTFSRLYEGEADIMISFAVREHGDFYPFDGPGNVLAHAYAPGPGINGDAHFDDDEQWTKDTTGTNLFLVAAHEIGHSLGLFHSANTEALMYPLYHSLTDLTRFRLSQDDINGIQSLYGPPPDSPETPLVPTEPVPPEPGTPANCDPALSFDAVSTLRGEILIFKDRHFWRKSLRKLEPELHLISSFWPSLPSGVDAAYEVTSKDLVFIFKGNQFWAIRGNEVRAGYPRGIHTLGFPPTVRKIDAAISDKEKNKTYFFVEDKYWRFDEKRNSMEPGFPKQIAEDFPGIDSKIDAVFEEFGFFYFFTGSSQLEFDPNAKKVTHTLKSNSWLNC

K562 = test: Growth inhibition of human K562 cells at 10 uM incubated for 48 hrs by SRB assay; format: functional; settings: K562, 48 h, read-out: GI
RPMI-8226 [10] = test: Cytotoxicity human RPMI8226 cells assessed as cell lethality at 10 uM incubated for 48 hrs by SRB assay; format: functional
In short: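 Single-dose (10 μM) screen run by the NCI Developmental Therapeutics Program across its 60 cell-line panel. Read as percent growth inhibition.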

CCRF-CEM = test: Growth inhibition of human CCRF-CEM cells at 10 uM incubated for 48 hrs by SRB assay; format: functional; settings: read-out: GI
RPMI-8226 [11] = test: Growth inhibition of human RPMI8226 cells at 10 uM incubated for 48 hrs by SRB assay; format: functional; settings: RPMI-8226, 48 h, read-out: GI

In the case of `C[C@@H]1CCCCCCCCC[C@H](O)C(=O)C[C@@H](SC[C@@H](O)C(=O)O)C(=O)O1`, the Activity (Ribosome [1]) is reported as “inactive”, the MIC (Staphylococcus aureus [2]) is reported as 2 µM (≈ 0.809 µg/mL) and the MIC (Streptococcus pyogenes) is reported as 8 µM (≈ 3.24 µg/mL). The MIC (Nakaseomyces glabratus) was 16 µM (≈ 6.47 µg/mL), the MIC (Bacillus subtilis) was 32 µM (≈ 12.9 µg/mL) and the MIC (Candida albicans) was 64 µM (≈ 25.9 µg/mL). For the same compound, the MIC (Bacillus anthracis) was 8 µM (≈ 3.24 µg/mL), the MIC (Staphylococcus aureus [3]) was 2 µM and the MIC (Staphylococcus aureus [4]) was 4 µM. The MIC (Staphylococcus aureus [5]) was 2 µM, the MIC (Staphylococcus aureus [6]) was 2 µM (≈ 0.809 µg/mL) and the “translation inhibition (active/not active)” value [7] was “inactive”. For the same compound, the inhibition [8] was “inactive”, the Activity (Ribosome [9]) was “inactive” and the IC50 (Stromelysin-1) was 100 µM. It also gave an inhibition of growth at 10 µM (K562) of 85% and an Activity (RPMI-8226 [10]) of 2.4%.

In the case of `CC[C@H]1OC(=O)C[C@@H](O)[C@H](C)[C@@H](O[C@@H]2O[C@H](C)[C@@H](O[C@H]3C[C@@](C)(O)[C@@H](O)[C@H](C)O3)[C@H](N(C)C)[C@H]2O)[C@@H](CC=O)C[C@@H](C)C(=O)/C=C/C(C)=C/[C@@H]1CO[C@@H]1O[C@H](C)[C@@H](O)[C@@H](OC)[C@H]1OC`, the Activity (Ribosome [1]) is reported as “Active” and the “translation inhibition (active/not active)” value [7] is reported as “Active”.

In the case of `CC[C@H]1OC(=O)[C@H](C)[C@@H](O[C@H]2C[C@@](C)(OC)[C@@H](O)[C@H](C)O2)[C@H](C)[C@@H](O[C@@H]2O[C@H](C)C[C@H](N(C)C)[C@H]2O)[C@](C)(O)C[C@@H](C)C(=O)[C@H](C)[C@@H](O)[C@]1(C)O` [ERYTHROMYCIN], the Activity (Ribosome [1]) is reported as “Active”, the MIC (Staphylococcus aureus [3]) is reported as greater than 32 µg/mL and the MIC (Staphylococcus aureus [4]) is reported as greater than 32 µg/mL. The MIC (Staphylococcus aureus [5]) was greater than 32 µg/mL and the “translation inhibition (active/not active)” value [7] was “Active”.

`C[C@@H]1CCCCCCCCC[C@H](OC(=O)CCC(=O)O)C(=O)C[C@@H](SC[C@@H](O)C(=O)O)C(=O)O1` showed an MIC (Staphylococcus aureus [2]) of 8 µM (≈ 4.04 µg/mL), an MIC (Streptococcus pyogenes) of 250 µM (≈ 126 µg/mL) and an MIC (Nakaseomyces glabratus) of 64 µM (≈ 32.3 µg/mL). For the same compound, the MIC (Bacillus subtilis) was 64 µM (≈ 32.3 µg/mL), the MIC (Candida albicans) was greater than 250 µM and the MIC (Bacillus anthracis) was 16 µM (≈ 8.07 µg/mL). For the same compound, the MIC (Staphylococcus aureus [3]) was 32 µM, the MIC (Staphylococcus aureus [4]) was 32 µM and the MIC (Staphylococcus aureus [5]) was 16 µM. It also gave an MIC (Staphylococcus aureus [6]) of 16 µM (≈ 8.07 µg/mL).

`C[C@H]1OC(=O)/C=C/[C@@H](O)[C@@H](O)CCCCCCCC[C@@H]1O` gave an MIC (Staphylococcus aureus [2]) of 64 µM (≈ 19.2 µg/mL), an MIC (Streptococcus pyogenes) of 500 µM (≈ 150 µg/mL) and an MIC (Nakaseomyces glabratus) greater than 1000 µM. For the same compound, the MIC (Bacillus subtilis) was greater than 1000 µM, the MIC (Candida albicans) was greater than 1000 µM and the MIC (Bacillus anthracis) was 250 µM (≈ 75.1 µg/mL). It also gave an IC50 (Stromelysin-1) of 150 µM and an inhibition of growth at 10 µM (CCRF-CEM) of 38%.

`C[C@H]1COc2c(N3CCN(C)CC3)c(F)cc3c(=O)c(C(=O)O)cn1c23.C[C@H]1COc2c(N3CCN(C)CC3)c(F)cc3c(=O)c(C(=O)O)cn1c23.O` [LEVOFLOXACIN] showed an MIC (Staphylococcus aureus [3]) greater than 16 µg/mL, an MIC (Staphylococcus aureus [4]) of 0.25 µg/mL and an MIC (Staphylococcus aureus [5]) greater than 16 µg/mL.

Compound `C[C@@H]1CC(O)CCCCCCC[C@H](OC(=O)CCC(=O)O)C(=O)/C=C/C(=O)O1` (some centres not stated) has an MIC (Staphylococcus aureus [2]) of 32 µM (≈ 12.8 µg/mL), an MIC (Streptococcus pyogenes) of 125 µM (≈ 49.8 µg/mL) and an MIC (Nakaseomyces glabratus) greater than 1000 µM. For the same compound, the MIC (Bacillus subtilis) was 250 µM (≈ 99.6 µg/mL), the MIC (Candida albicans) was greater than 1000 µM and the MIC (Bacillus anthracis) was 64 µM (≈ 25.5 µg/mL).

In the case of `C[C@@H]1CCCCCCCCC[C@H](OC(=O)CCC(=O)O)C(=O)/C=C/C(=O)O1`, the MIC (Staphylococcus aureus [2]) is reported as 8 µM (≈ 3.06 µg/mL), the MIC (Streptococcus pyogenes) is reported as 125 µM (≈ 47.8 µg/mL) and the MIC (Nakaseomyces glabratus) is reported as 125 µM (≈ 47.8 µg/mL). It also gave an MIC (Bacillus subtilis) of 32 µM (≈ 12.2 µg/mL), an MIC (Candida albicans) of 250 µM (≈ 95.6 µg/mL) and an MIC (Bacillus anthracis) of 16 µM (≈ 6.12 µg/mL). The MIC (Staphylococcus aureus [3]) was 16 µM, the MIC (Staphylococcus aureus [4]) was 16 µM and the MIC (Staphylococcus aureus [5]) was 16 µM. It also gave an MIC (Staphylococcus aureus [6]) of 16 µM (≈ 6.12 µg/mL), an IC50 (Stromelysin-1) of 50 µM and an inhibition of growth at 10 µM (RPMI-8226 [11]) of 48%.

With `C[C@H]1c2cccc(O)c2C(=O)C2=C(O)[C@]3(O)C(=O)C(C(N)=O)=C(O)[C@@H](N(C)C)[C@@H]3[C@@H](O)[C@@H]21.O` [DOXYCYCLINE] the MIC (Staphylococcus aureus [3]) was 8 µg/mL, the MIC (Staphylococcus aureus [4]) was 16 µg/mL and the MIC (Staphylococcus aureus [5]) was 0.25 µg/mL.

In the case of `CO[C@@H]1[C@@H](O[C@@H]2O[C@H](C)[C@@H](O[C@H]3C[C@@](C)(O)[C@@H](OC(=O)CC(C)C)[C@H](C)O3)[C@H](N(C)C)[C@H]2O)[C@@H](CC=O)C[C@@H](C)[C@@H](O)/C=C/C=C/C[C@@H](C)OC(=O)C[C@H]1OC(C)=O`, the Activity (Ribosome [1]) is reported as “Active” and the “translation inhibition (active/not active)” value [7] is reported as “Active”.

With `C[C@H]1OC(=O)/C=C/C(=O)[C@@H](OC(=O)CCC(=O)O)CCCCCCCC[C@@H]1O` the MIC (Staphylococcus aureus [2]) was 16 µM (≈ 6.38 µg/mL), the MIC (Streptococcus pyogenes) was 64 µM (≈ 25.5 µg/mL) and the MIC (Nakaseomyces glabratus) was 64 µM (≈ 25.5 µg/mL). The MIC (Bacillus subtilis) was 64 µM (≈ 25.5 µg/mL), the MIC (Candida albicans) was 125 µM (≈ 49.8 µg/mL) and the MIC (Bacillus anthracis) was 16 µM (≈ 6.38 µg/mL). For the same compound, the inhibition of growth at 10 µM (K562) was 46% and the inhibition of growth at 10 µM (CCRF-CEM) was 48%.

For `CCC[C@@H]1C[C@@H](C(=O)N[C@@H]([C@H]2O[C@H](SC)[C@H](O)[C@@H](O)[C@H]2O)[C@H](C)Cl)N(C)C1` [CLINDAMYCIN], the MIC (Staphylococcus aureus [3]) was greater than 16 µg/mL, the MIC (Staphylococcus aureus [4]) was greater than 16 µg/mL and the MIC (Staphylococcus aureus [5]) was greater than 16 µg/mL.

Work on `Cc1nnc(SCC2=C(C(=O)O)N3C(=O)[C@@H](NC(=O)Cn4cnnn4)[C@H]3SC2)s1` [CEFAZOLIN] yielded an MIC (Staphylococcus aureus [3]) of 256 µg/mL, an MIC (Staphylococcus aureus [4]) of 256 µg/mL and an MIC (Staphylococcus aureus [5]) of 256 µg/mL.
